Bioassay records deposited in PubChem by The Scripps Research Institute Molecular Screening Center.
TCR-CD3 inh: inhibitors of human TCR-CD3 interaction | TAMRA-labeled TCR probe fluorescence, biochemical | inhibition, % at 9.4 µM | 0.37% of 360,000 active | AID 651800; in the data active = inhibition above about 19%;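 also: recombinant mutant TCR 2C K166C tagged with TAMRA read by polarization; 0% = receptor in buffer alone and 100% = receptor with positive control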
MBD2 inh: blocks human MBD2 binding to methylated DNA; TR-FRET, MBD2 binding to methylated oligonucleotide; AID 686964; inhibition, % at 4.4 µM; 0.31% of 370,000 active; in the data active = inhibition above about 13%
LEDGF integ inh: blocks HIV-1 LEDGF/p75-dependent DNA integration; TR-FRET IN-LEDGF/p75 DNA integration, Eu/Cy5; inhibition, % at 3.7 µM; 0.64% of 370,000 active;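 active = inhibition above the screen-wide mean plus 3 SD, cut at about 13% in these data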;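 also: signal is the Cy5 over europium emission ratio at 671 and 618 nm; 0% = plate median of compound wells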
ARFGAP1 inhibitor: inhibitors of rat ARFGAP1. Arfgap1-stimulated ARF1 GTP hydrolysis, GDP FP detection. inhibition, % at 16.5 µM. AID 651572. Q62848. 0.26% of 360,000 active;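 active = inhibition above a per-plate limit, mean inhibition of low control wells plus 3 SD, cut at about 25% in these data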;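 also: 0% = DMSO wells with enzyme and 100% = wells lacking Arfgap1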
Target sequence (Q62848 1-136 limits assumed): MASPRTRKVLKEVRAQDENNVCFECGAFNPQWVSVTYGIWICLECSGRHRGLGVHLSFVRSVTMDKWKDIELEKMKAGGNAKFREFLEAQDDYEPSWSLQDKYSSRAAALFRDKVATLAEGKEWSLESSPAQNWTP
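Assay system: Rat Arfgap1 GAP domain (His6, aa 1-136), purified enzyme | Buffer or medium: HEPES 25 mM pH 7.5, NaCl 150 mM, MgCl2, DTT | Schedule: GTP hydrolysis reaction 2 h at 25 °C | Signal: FP of antibody-bound GDP Alexa 633 tracer, ex 620/em 688 nm | Measure: Percent inhibition of Arfgap1-stimulated GTP hydrolysis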
UHRF1 MBD2 ctr: human UHRF1 methylated DNA binding inhibitors; Q96T88; UHRF1 binding to methylated oligo, TR-FRET; inhibition, % at 4.4 µM; 0.75% of 370,000 active; AID 687016; in the data active = inhibition above about 21%;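 also: UHRF1 SRA domain binding a hemimethylated CpG hairpin DNA probe; 0% = median of test compound wells and 100% = reference inhibitor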
ASAP1 inh: ASAP1 ArfGAP inhibition; inhibition, % at 16.5 µM; 0.19% of 360,000 active; ASAP1-stimulated ARF1 GTP hydrolysis, GDP FP detection; AID 624377; Q9ULH1; in the data active = inhibition above about 25%;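 also: 0% = vehicle with enzyme and substrate and 100% = no enzyme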
ARFGAP1 confirm: rat ARFGAP1 inhibition, confirmed; ARFGAP1-stimulated ARF1 GTP hydrolysis, GDP tracer FP; inhibition, % at 16.5 µM; 30% of 890 active; shares compounds with ARFGAP1 inhibitor; AID 651608;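 active = average inhibition over triplicates above the hit cutoff set in the earlier primary screen, cut at about 25% in these data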;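 also: 0% = Arfgap1 plus ARF1-GTP with DMSO and 100% = wells lacking Arfgap1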
Target sequence (Q62848 whole entry, looked up): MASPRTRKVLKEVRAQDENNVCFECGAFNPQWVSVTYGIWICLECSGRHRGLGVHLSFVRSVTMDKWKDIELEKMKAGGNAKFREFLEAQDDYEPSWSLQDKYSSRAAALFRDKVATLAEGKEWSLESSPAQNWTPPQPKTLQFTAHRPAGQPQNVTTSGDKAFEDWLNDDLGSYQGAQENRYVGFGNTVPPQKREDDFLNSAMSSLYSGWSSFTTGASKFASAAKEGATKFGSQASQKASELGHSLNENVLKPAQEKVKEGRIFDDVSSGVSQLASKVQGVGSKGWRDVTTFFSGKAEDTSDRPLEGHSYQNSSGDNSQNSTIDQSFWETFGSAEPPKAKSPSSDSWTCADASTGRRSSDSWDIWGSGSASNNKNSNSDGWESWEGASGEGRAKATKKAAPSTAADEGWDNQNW
Starred values were filed as active, the others as inactive. Compounds with a hit are over-represented: about 2% of the library has one in this group of screens.

How did O=C1C(=Cc2cccs2)CCc2ccccc21 do in these assays?
TCR-CD3 inh: 6; MBD2 inh: -2; LEDGF integ inh: 5; ARFGAP1 inhibitor: -5; UHRF1 MBD2 ctr: -1; ASAP1 inh: 11

What do the screens show for `CC1(C(=O)NS(=O)(=O)c2ccc3c(c2)CCO3)CCN1C(=O)C1(c2ccc(Cl)cc2)CC1` (stereo not given)?
TCR-CD3 inh: 2; MBD2 inh: 3; LEDGF integ inh: -1; ARFGAP1 inhibitor: -10; UHRF1 MBD2 ctr: -1; ASAP1 inh: -6

How did O=C(NCC1CCN(c2ccc(S(=O)(=O)N3CCOCC3)cc2)CC1)c1ccc(Cl)cc1 do in these assays?
TCR-CD3 inh: -6; MBD2 inh: 1; LEDGF integ inh: 3; ARFGAP1 inhibitor: 26*; UHRF1 MBD2 ctr: 2; ASAP1 inh: -8; ARFGAP1 confirm: 2

Results for COc1ccccc1NS(=O)(=O)c1cc(NC(=O)c2cc(=O)[nH]c3ccccc23)ccc1N1CCOCC1 ?
TCR-CD3 inh: -4; MBD2 inh: 5; LEDGF integ inh: 3; ARFGAP1 inhibitor: 28*; UHRF1 MBD2 ctr: 1; ASAP1 inh: 15; ARFGAP1 confirm: 9

How did COc1cccc(N2CCN(C(=O)CSc3nc4ncccc4[nH]3)CC2)c1 do in these assays?
MBD2 inh: 1; LEDGF integ inh: -1; UHRF1 MBD2 ctr: -1

How did COc1ccc(C(c2oc(CO)cc(=O)c2O)c2oc(CO)cc(=O)c2O)cc1OC do in these assays?
TCR-CD3 inh: 4; MBD2 inh: 2; LEDGF integ inh: 4; ARFGAP1 inhibitor: 27*; UHRF1 MBD2 ctr: 0; ASAP1 inh: 6; ARFGAP1 confirm: 1

How did C=CCc1ccc(O)c(-c2ccc(O)c(CC=C)c2)c1 do in these assays?
TCR-CD3 inh: 0; MBD2 inh: 1; LEDGF integ inh: -9; ARFGAP1 inhibitor: 36*; UHRF1 MBD2 ctr: 2; ASAP1 inh: 14; ARFGAP1 confirm: 11

How did COc1ccc(NC(=O)Nc2nnc(-c3ccco3)s2)cc1 do in these assays?
TCR-CD3 inh: -1; MBD2 inh: 2; LEDGF integ inh: 3; ARFGAP1 inhibitor: 35*; UHRF1 MBD2 ctr: 0; ASAP1 inh: 6; ARFGAP1 confirm: -4

Results for CC(=O)Nc1ccc(SC(Sc2ccc(NC(C)=O)cc2)c2ccccc2)cc1 ?
TCR-CD3 inh: -5; MBD2 inh: 3; LEDGF integ inh: -4; ARFGAP1 inhibitor: 30*; UHRF1 MBD2 ctr: 1; ASAP1 inh: 16; ARFGAP1 confirm: 19

How did c1ccc2c(N3CCCCC3)ncnc2c1 do in these assays?
TCR-CD3 inh: 10; MBD2 inh: 2; LEDGF integ inh: 1; ARFGAP1 inhibitor: 27*; UHRF1 MBD2 ctr: -1; ASAP1 inh: -5; ARFGAP1 confirm: -2

How did C[C@H]1CN([C@@H](C)CO)C(=O)CCCn2cc(nn2)CO[C@@H]1CN(C)C(=O)Nc1ccc(N2CCCCC2)cc1 do in these assays?
TCR-CD3 inh: -7; MBD2 inh: 3; LEDGF integ inh: 3; ARFGAP1 inhibitor: 9; UHRF1 MBD2 ctr: -2; ASAP1 inh: 1

Results for Cc1cc(OC(C)C(=O)NCC2CCCO2)cc(C)c1Cl (stereo not given) ?
TCR-CD3 inh: 5; MBD2 inh: 3; LEDGF integ inh: 0; ARFGAP1 inhibitor: -16; UHRF1 MBD2 ctr: 1; ASAP1 inh: -1

What do the screens show for `Cc1ccc(C(=O)Nc2ccc(S(=O)(=O)N3CCCC3)cc2)o1`?
TCR-CD3 inh: -3; MBD2 inh: 3; LEDGF integ inh: -2; ARFGAP1 inhibitor: 26*; UHRF1 MBD2 ctr: 0; ASAP1 inh: -1; ARFGAP1 confirm: -1

How did O=c1[nH]c(/C=C2\C=Nc3ccccc32)c(O)n1Cc1ccccc1F do in these assays?
TCR-CD3 inh: 2; MBD2 inh: 0; LEDGF integ inh: 1; ARFGAP1 inhibitor: 25*; UHRF1 MBD2 ctr: -2; ASAP1 inh: 16; ARFGAP1 confirm: 16

Results for Nc1cc(=O)[nH]c(SCC(=O)Nc2ccc([N+](=O)[O-])cc2)n1 ?
TCR-CD3 inh: -1; MBD2 inh: -1; LEDGF integ inh: -7; ARFGAP1 inhibitor: 4; UHRF1 MBD2 ctr: 2; ASAP1 inh: -1

Results for CC(C)CC(=O)Nc1nnc(S(=O)(=O)Nc2ccccc2)s1 ?
TCR-CD3 inh: 4; MBD2 inh: -4; LEDGF integ inh: -4; ARFGAP1 inhibitor: -12; UHRF1 MBD2 ctr: 0; ASAP1 inh: -8

What do the screens show for `CCCCN(CCCNC(=S)NCCCc1cnc[nH]1)c1ccc(Br)cn1`?
TCR-CD3 inh: 1; MBD2 inh: 1; LEDGF integ inh: -2; ARFGAP1 inhibitor: 14; UHRF1 MBD2 ctr: -1; ASAP1 inh: 16

What do the screens show for `CN(C)S(=O)(=O)Nc1ccc2c(c1)Cc1ccccc1-2`?
TCR-CD3 inh: 2; MBD2 inh: 0; LEDGF integ inh: -1; ARFGAP1 inhibitor: 28*; UHRF1 MBD2 ctr: -1; ASAP1 inh: -12; ARFGAP1 confirm: -6

Results for O=C1c2ccccc2C(=O)N1Nc1ccccc1 ?
TCR-CD3 inh: 0; MBD2 inh: 4; LEDGF integ inh: 2; ARFGAP1 inhibitor: 0; UHRF1 MBD2 ctr: 1; ASAP1 inh: 0

How did CCNC(=O)C1(C)CCCN1Cc1c(F)cccc1F (stereo not given) do in these assays?
TCR-CD3 inh: 2; MBD2 inh: -5; LEDGF integ inh: 0; ARFGAP1 inhibitor: 10; UHRF1 MBD2 ctr: 1; ASAP1 inh: 2

Results for Cc1ccc(NC(=O)C(C)N=C2NS(=O)(=O)c3ccccc32)cc1F (stereo not given) ?
TCR-CD3 inh: -11; MBD2 inh: 0; LEDGF integ inh: -1; ARFGAP1 inhibitor: 38*; UHRF1 MBD2 ctr: 2; ASAP1 inh: 20; ARFGAP1 confirm: 4

How did COc1ccc(C(=O)N2CCOC2CNC(=O)C(=O)NCCc2ccccc2OC)cc1 (stereo not given) do in these assays?
TCR-CD3 inh: 2; MBD2 inh: -1; LEDGF integ inh: 2; ARFGAP1 inhibitor: 1; UHRF1 MBD2 ctr: -1; ASAP1 inh: -2

How did O=C(O)Cc1ccc(NC(=O)c2ccc3c(c2)C(=O)N(Cc2ccco2)C3=O)cc1 do in these assays?
TCR-CD3 inh: 3; MBD2 inh: 2; LEDGF integ inh: 0; ARFGAP1 inhibitor: 8; UHRF1 MBD2 ctr: 6; ASAP1 inh: 6
